HSF-1 act: increases HSF-1 driven luciferase reporter signal; NIH3T3-HGL HSF-1 luciferase reporter, MG132, 8 h; 100% = twice DMSO control signal; activation, % at 9 µM; 300,000 tested, 1.7% active; AID 504408;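 active = mean replicate activation of at least 50% with a set share of replicates each reaching 50%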;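 note: 0% = median of the neutral control wells and 100% = twice that signal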
HSF1 inh: HSF1 inhibition; NIH3T3-HGL HSE-luciferase, MG132-induced, luminescence 8 h; hits give low values; activity change, negative = inhibition, % at 7.5 µM (by protocol); 300,000 tested, 0.77% active;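 active = more than half of replicate wells show activity change below -50%, luminescence cut by over half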;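 note: luciferase reports HSF-1 transcriptional activity via heat shock element; 0% = median of DMSO wells and -100% = zero luminescence signal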
T cruzi repl: blocks replication of Trypanosoma cruzi | T. cruzi beta-gal in NIH3T3, luminescence, 90 h | inhibition, % (no concentration beside the values) | 300,000 tested, 1.4% active | AID 1885;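 active = mean inhibition across valid replicates above about 55%, limit read from the data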;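 note: signal also drops with host cell toxicity which is not excluded here; 0% = plate median of DMSO wells and 100% = zero luminescence signal; higher percent means less beta-gal luminescence so fewer parasites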
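System: NIH/3T3 fibroblasts plus reporter T. cruzi. Medium: DMEM plus 2% FBS. Probe or stimulus: 5000 reporter trypomastigotes per well. Compound: single 50 nL compound addition per well in DMSO. Incubation: co-culture of at least 90 h after 3 h attachment. Detection: GalScreen β-gal luminescence, detergent lysis, 60 min. Evaluation: parasite load inhibition, %.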
Lmaj promast: Leishmania major promastigote growth inhibition; Leishmania major promastigotes, resazurin fluorescence viability; inhibition, % at 10 µM; 200,000 tested, 9% active; AID 1063; in the data active = inhibition above about 50%;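 note: promastigotes grown with compound for 44 hours at 28 °C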
Hsp70 act: transcriptional activators of Hsp70; HeLa Hsp70 promoter luciferase reporter, luminescence; scaled: vehicle 0, proteasome-inhibitor control 100%; activation, % at 10 µM; AID 1203; 200,000 tested, 0.04% active;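 active = activation above the mean across all tested compounds plus 3 SD, cutoff set per campaign, cut at about 5.5% in these data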;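 note: 100% = MG132 at 30 µM as the positive control and 0% = DMSO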
Starred values were filed as active, the others as inactive; ? = inconclusive; / = not tested or not shown; ! = not confirmed by another sample. The full list was thinned out, with hits kept by preference.

SMILES | HSF-1 act | HSF1 inh | T cruzi repl | Lmaj promast | Hsp70 act
Cc1ccccc1OCc1nc2ccccc2c(=O)n1/N=C/c1cn[nH]c1-c1ccccc1 | -23.2 | -4.6 | 16.5 | 100.3* | -0.4
NS(=O)(=O)c1ccc(CCNC(=O)c2ccc([N+](=O)[O-])s2)cc1 | 93.7* | 44.0 | 44.8 | / | /
CC(C)(C)c1ncc(S(=O)(=O)c2ccc(C(F)(F)F)cn2)c(N)n1 | 21.4 | 2.5 | 6.0 | / | /
CCCCCOC(=O)c1c(N)n(CCOC)c2nc3ccccc3nc12 | 13.4 | 5.5 | 16.0 | 99.9* | 0.0
Cc1ccc(CN2CCSc3ccc(C(=O)NC4CCN(Cc5ccccc5)CC4)cc32)cc1 | 5.4 | 6.9 | 57.5* | 89.8* | -0.3
CN(C)CCCN(C(=O)c1ccc(S(=O)(=O)N(C)Cc2ccccc2)cc1)c1nc2c(F)cccc2s1 | 13.4 | 5.3 | 36.0 | / | /
CCc1c(C)nc2cc(-c3cc(OC)cc(OC)c3)nn2c1N1CCN(CCN2CCOCC2)CC1 | 6.8 | -2.3 | 12.0 | 88.4* | -0.4
Cn1c(C(=O)c2ccccc2[N+](=O)[O-])nc2ccccc21 | -2.2 | 0.1 | -20.1 | 9.3 | -0.4
COc1cc(C(=O)Nc2cc(C(F)(F)F)ccc2N2CCOCC2)ccc1OCC(=O)N1CCOCC1 | -2.0 | -6.7 | 3.8 | / | /
Cc1ccc(-c2nc(N3CCN(C)CC3)c3ccccc3n2)cc1 | -6.6 | -4.7 | 28.6 | / | /
Fc1ccc(C2c3cccn3CCN2C(=S)Nc2cccc(Br)c2)cc1 (stereo not given) | -5.3 | 1.1 | -35.9 | 41.0 | -0.1
COc1ccc(NC(=O)CCOc2ccccc2C)cc1S(=O)(=O)N1CCCCC1 | -7.9 | -0.2 | 14.0 | / | /
O=C(CN1CCN(c2ccccc2)CC1)N1CCc2[nH]c3ccccc3c2C1 | / | / | / | 90.8* | -0.4
CCOc1ccc2nc(N(CCN(C)C)C(=O)c3ccc4c(c3)CCCC4)sc2c1 | -0.3 | -3.2 | ? | / | /
O=C(Cc1cccs1)N/N=C\c1ccc([N+](=O)[O-])s1 | 9.8 | 4.5 | 83.5* | 100.3* | -0.2
CN(C)CCOc1ccc(/C(=C(/CCCl)c2ccccc2)c2ccccc2)cc1 | -6.1 | 14.0 | 62.4* | / | /
c1ccc(-c2nnc(-c3ccccn3)nc2NC2CCCCC2)cc1 | -47.7 | -42.4 | 53.7 | 100.3* | -0.6
COc1cc(CC(=O)N(C)CC(=O)Nc2cc(C)ccc2C)cc(OC)c1OC | -8.7 | -5.4 | -8.8 | / | /
COC(=O)c1ccc(N2CCN(C)CC2)c(NC(=O)COc2cccc(C)c2)c1 | 7.6 | 2.7 | 8.3 | / | /
O=C(COc1ccc(S(=O)(=O)NC2CCCCC2)cc1)NCCC1=CCCCC1 | -9.1 | 2.4 | 13.8 | 58.6* | -0.1
O=C(Nc1ccccc1)Nc1nnc(/C=C/c2ccccc2Cl)s1 | 43.4 | 6.1 | 1.5 | -9.2 | -0.4
CCC1(c2ccccc2)NC(=O)N(CC(=O)NCc2ccc(OC)cc2)C1=O (stereo not given) | 14.3 | -5.2 | -8.1 | / | /
O=C(CSC(=S)N1CCSCC1)c1ccccc1 | 60.2* | 40.0 | -9.1 | -12.7 | 0.2
Clc1ccc(-c2c[n+]3c(n2-c2ccccc2)SCC3)cc1 | -2.5 | -3.4 | 45.5 | 97.3* | -0.3
Cc1c(OC(C)C(=O)NCC(O)c2ccccc2)ccc2c3c(c(=O)oc12)CCC3 (stereo not given) | 8.7 | 4.3 | 5.6 | / | /
SMILES | HSF-1 act | HSF1 inh | T cruzi repl | Lmaj promast | Hsp70 act
Cc1ccc(C(=O)OCC(=O)N2CCOCC2)cc1 | 19.3 | 7.1 | 3.3 | / | /
C/C(=N\Nc1nc2ccccc2[nH]1)c1ccc(C)o1 | 37.9 | 15.1 | 34.1 | 65.0* | 0.3
Cc1cccc(CSCCNC(=O)COc2ccc(Cl)cc2)c1 | -63.3 | -55.5* | -4.2 | 22.0 | -0.4
COc1ccc(C(=O)Nc2ccc(S(=O)(=O)N3CCCC3)cc2)c(OC)c1 | 3.2 | -3.8 | 77.4* | -1.3 | -0.1
Cc1ccc(N2C(=O)N(CC(=O)N3CCOCC3)C(=O)C2C)cc1 (stereo not given) | 6.2 | -0.6 | -14.3 | -5.1 | -0.2
CCOC(=O)C1(Cc2cccc(Cl)c2)CCCN(C2CCN(C(C)=O)CC2)C1 (stereo not given) | 27.4 | 10.7 | 6.0 | 83.2* | -0.3
CCOC(=O)c1c(C)n(C)c2ccc(O)c(CN3CCC(C)CC3)c12 | -1.5 | 4.3 | 40.4 | 61.3* | -0.3
Cc1c(O)ccc(/C=N/Nc2nc(-c3cccnc3)nc3ccccc23)c1O | -14.3 | -4.8 | 55.9* | / | /
O=C(CNS(=O)(=O)c1c(F)cc(F)cc1Br)OCC(=O)N1CCCC1=O | -11.8 | -0.9 | -10.3 | / | /
COc1ccc(N2CCN(C(c3ccccc3OC)c3nnnn3C3CCCC3)CC2)cc1 (stereo not given) | / | / | / | 59.3* | -0.2
CCCOc1ccc(N2C(=O)CC(SC(=NC)Nc3ccc(F)cc3)C2=O)cc1 (stereo not given) | -21.6 | -7.7 | 20.9 | -5.7 | -0.2
O=C(CN1C(=O)COc2ccc(S(=O)(=O)N3CCCCC3)cc21)NCc1ccccc1Cl | -36.9 | ? | -0.7 | / | /
COc1ccc(N(C(=O)c2ccco2)C(C(=O)NC2CCCC2)c2cccs2)c(OC)c1 (stereo not given) | -2.6 | 11.7 | 25.3 | / | /
CC(C)C(NC(=O)c1ccccc1F)C(=O)NCc1ccc(F)cc1 (stereo not given) | -6.0 | 7.9 | 5.6 | / | /
CC1CCCC(NC(=O)CCNC(=O)c2ccccc2Cl)C1C (stereo not given) | -4.2 | -1.5 | -4.8 | / | /
Cc1cccc(OCC(=O)NCCCNC(=O)c2ccco2)c1 | 6.1 | -0.4 | -14.6 | / | /
COc1ccc(C(=O)N2CCN(c3ccc(N4CCOCC4)nn3)CC2)cc1OC | -1.2 | -4.7 | -6.2 | / | /
Cc1ccc(S(=O)(=O)N(C)c2ccc(OCC(=O)Nc3nc4ccccc4s3)cc2)cc1 | 15.8 | 0.7 | 11.3 | 98.2* | -0.5
O=C(CN1C(=O)NC2(CCOc3ccccc32)C1=O)NCC(F)(F)F (stereo not given) | 34.4 | -0.7 | -5.1 | / | /
Cn1c(/C(C#N)=C/c2cccc(O)c2)nc2ccccc21 | 0.1 | 0.0 | -27.0 | 89.2* | 0.1
COc1ccc2nc(N(CCN(C)C)C(=O)c3ccc4c(c3)OCCO4)sc2c1 | 2.8 | 4.1 | 64.5* | / | /
Cc1cc(NC(=O)CC(C)C)c(=O)n(Cc2ccccc2F)c1 | -9.7 | -1.3 | 0.0 | / | /
Cc1ccccc1Cn1c(-c2cncs2)nc2ccccc21 | 68.7* | 65.0 | -12.6 | 12.1 | 0.1
Cc1ccc(S(=O)(=O)CC(=O)N2CCN(c3cccc(C(F)(F)F)c3)CC2)cc1 | 9.3 | -3.5 | 8.4 | / | /
CC1=NN(C(N)=S)C(=O)C1N=Nc1ccc(O)cc1 (stereo not given) | -3.6 | -3.2 | 23.9 | 57.8* | -0.2
SMILES | HSF-1 act | HSF1 inh | T cruzi repl | Lmaj promast | Hsp70 act
Cc1cc2oc(=O)cc(CNc3ccccc3F)c2cc1O | -16.3 | -10.8 | 58.6* | / | /
Cn1ncc(Cl)c1C(=O)N1CCOCC1 | 15.4 | -6.3 | -5.8 | -6.2 | -0.1
Cc1ccc(C)c(OCCCNCc2ccccc2)c1 | 3.8 | -1.6 | 19.4 | / | /
Cc1csc(SCC(=O)c2cc(C)n(Cc3cccs3)c2C)n1 | -55.8 | -45.7 | 19.3 | 56.1* | -0.5
CCn1c(/C=C/c2cc[n+](C)cc2)nc2ccccc21 | 1.9 | -3.4 | 12.8 | / | /
Cc1ccc(NC(=O)c2ccc(NS(=O)(=O)c3c(C)noc3C)cc2)cc1C | 10.8 | 3.8 | -13.2 | 0.7 | 0.2

Screens deposited in PubChem BioAssay by several laboratories.
